Laboratory results published in ChEMBL document CHEMBL1156430, “Identification of NVP-TAE684, a potent, selective, and efficacious inhibitor of NPM-ALK” (Proc Natl Acad Sci U S A, 2007).
Activity calls are given as the source filed them. No cut-off for these calls is given here.

Experiments:
[1] = molecular target: Signal transducer and activator of transcription 3 (Mus musculus) (UniProt P42227); experiment: Inhibition of STAT3 in mouse Ba/F3 NPM-ALK cells at 50 nM; format: cell-based; settings: TDE = time-dependent effect
Method in brief: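 Ba/F3 NPM-ALK or Karpas-299 cells held at 50 nM for times from 15 min onward. Phospho-NPM-ALK and phospho-STAT3 read by Western blot.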

KARPAS-299 [2] = experiment: Inhibition of RAS/RAF/MAPK signaling in human Karpas299 cells assessed as ERK phosphorylation; format: cell-based
Method in brief: (§1)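 Karpas-299 cells treated for 4 h with increasing concentrations or DMSO. Phospho-ERK and phospho-Akt read by Western blot.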

KARPAS-299 [3] = experiment: Inhibition of PI3K/Akt signaling in human Karpas299 cells assessed as Akt phosphorylation; format: cell-based; method in brief: as §1
BaF3 = experiment: Induction of apoptosis in mouse parental Ba/F3 cells at 50 nM after 48 hrs by annexin V assay; format: functional, cell-based
Method in brief: (§2)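 Parental Ba/F3 (with IL-3), Ba/F3 NPM-ALK or SU-DHL-1 cells treated with 50 nM or DMSO for 48 h. Annexin V/7-AAD staining read by flow cytometry; percent Annexin V-positive cells counted.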

SU-DHL-1 = experiment: Induction of apoptosis in human SUDHL1 cells at 50 nM after 48 hrs by annexin V assay; format: functional; method in brief: as §2
KARPAS-299 [4] = experiment: Induction of apoptosis in human Karpas299 cells at 50 nM after 48 hrs by annexin V assay; format: functional; settings: in the assay text read “72 hrs” for “48 hrs”
Method in brief: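 Karpas-299 cells given 50 nM or DMSO, with flow cytometry every 24 h up to 72 h. Annexin V staining gave the percent of positive cells.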

KARPAS-299 [5] = experiment: Cell cycle arrest in human Karpas299 cells by accumulation in G1 phase at 25 nM after 72 hrs; format: functional
Method in brief: (§3)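 Karpas-299 cells exposed to 25 nM or DMSO for 24, 48 and 72 h, then fixed, stained with propidium iodide and analyzed for cell cycle distribution by flow cytometry. Three separate experiments.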

KARPAS-299 [6] = experiment: Cell cycle arrest in human Karpas299 cells by accumulation in S phase at 25 nM after 72 hrs; format: functional; method in brief: as §3
[7] = Cmax in human Karpas299 cells xenografted SCID beige mouse at 20 mg/kg, po; format: ADME, organism-based, KARPAS-299; design: dose 20 mg/kg, route oral; settings: in vivo
Method in brief: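 Mice given a single oral dose of 20 mg/kg as a solution in 10% 1-methyl-2-pyrrolidinone/90% PEG 300. Plasma levels measured to give Cmax, bioavailability and elimination half-life.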

Mus musculus [8] = experiment: Toxicity in human Karpas299 cells xenografted in SCID beige mouse at 10 mg/kg, po; format: organism-based, KARPAS-299; design: dose 10 mg/kg, route oral; settings: in vivo
Method in brief: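 Female Fox Chase SCID_Beige mice bearing i.v. Karpas-299 cells received 10 mg/kg orally once daily from 72 h after injection. Watched for signs of compound- or disease-related toxicity.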

BCR-ABL = experiment: Antilymphomal activity against mouse Ba/F3 BCR-ABL cells xenografted in SCID beige mouse assessed as reduction in bioluminescence signal at 10 mg/kg, po once daily after 2 weeks; format: functional, organism-based; design: dose 10 mg/kg
Method in brief: (§4)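 Female Fox Chase SCID_Beige mice injected in the tail vein with 1 × 10⁶ luciferase-expressing Ba/F3 BCR-ABL or Ba/F3 NPM-ALK cells. From 72 h, 10 mg/kg given orally once daily in 10% 1-methyl-2-pyrrolidinone/90% PEG 300, or vehicle. Bioluminescence imaged after 2 weeks; spleens weighed.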

[9] = Antilymphomal activity against mouse Ba/F3 NPM-ALK cells xenografted in SCID beige mouse assessed as reduction in bioluminescence signal at 10 mg/kg, po once daily after 2 weeks relative to control; format: functional; design: scale not given: the % may be the effect or the level left; method in brief: as §4
Mus musculus [10] = experiment: Toxicity in mouse Ba/F3 NPM-ALK cells xenografted in SCID beige mouse assessed as reduction in spleen weight at 10 mg/kg, po; format: organism-based; design: dose 10 mg/kg, route oral; scale not given: the % may be the effect or the level left; settings: in vivo
KARPAS-299 [11] = experiment: Antilymphomal activity against human Karpas299 cells xenografted in SCID beige mouse assessed as reduction in NPM-ALK phosphorylation after 3.5 weeks of […] at 10 mg/kg for 3 days; format: functional, organism-based; design: dose 10 mg/kg
Method in brief: (§5)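 Female Fox Chase SCID_Beige mice given 1 × 10⁶ Karpas-299 cells by tail vein. Treatment began at 3.5 weeks, once palpable lymphomas had formed. Drug at 10 mg/kg or vehicle for 3 days, 3 mice per arm. Killed 4 h after the third dose. Excised lymph nodes immunoblotted for NPM-ALK and Stat3 phosphorylation.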

KARPAS-299 [12] = experiment: Antilymphomal activity against human Karpas299 cells xenografted in SCID beige mouse assessed as reduction in downstream target STAT3 phosphorylation after 3.5 weeks of […] at 10 mg/kg for 3 days; format: functional, organism-based; design: dose 10 mg/kg; method in brief: as §5
KARPAS-299 [13] = experiment: Antilymphomal activity against human Karpas299 cells xenografted in SCIDbeige mouse assessed as reduction in CD30 expression in lymph nodes after 3.5 weeks of […] at 10 mg/kg for 3 days; format: functional, organism-based; design: dose 10 mg/kg
Method in brief: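 Female Fox Chase SCID_Beige mice given Karpas-299 cells i.v. and left 3.5 weeks until lymphomas were palpable. Then dosed at 10 mg/kg or vehicle for 3 days. Killed 4 h after the third dose. Excised lymph node sections scored for CD30 by immunohistochemistry.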

KARPAS-299 [14] = experiment: Inhibition of human Karpas299 cells assessed as reduction in CD30 receptor expression on cell surface after 24 hrs; format: functional; design: scale not given: the % may be the effect or the level left
Method in brief: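 Karpas-299 cells cultured with drug for 24 h. Surface CD30 receptor expression then measured.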

Chain of Signal transducer and activator of transcription 3 (Mus musculus) (P42227 whole entry): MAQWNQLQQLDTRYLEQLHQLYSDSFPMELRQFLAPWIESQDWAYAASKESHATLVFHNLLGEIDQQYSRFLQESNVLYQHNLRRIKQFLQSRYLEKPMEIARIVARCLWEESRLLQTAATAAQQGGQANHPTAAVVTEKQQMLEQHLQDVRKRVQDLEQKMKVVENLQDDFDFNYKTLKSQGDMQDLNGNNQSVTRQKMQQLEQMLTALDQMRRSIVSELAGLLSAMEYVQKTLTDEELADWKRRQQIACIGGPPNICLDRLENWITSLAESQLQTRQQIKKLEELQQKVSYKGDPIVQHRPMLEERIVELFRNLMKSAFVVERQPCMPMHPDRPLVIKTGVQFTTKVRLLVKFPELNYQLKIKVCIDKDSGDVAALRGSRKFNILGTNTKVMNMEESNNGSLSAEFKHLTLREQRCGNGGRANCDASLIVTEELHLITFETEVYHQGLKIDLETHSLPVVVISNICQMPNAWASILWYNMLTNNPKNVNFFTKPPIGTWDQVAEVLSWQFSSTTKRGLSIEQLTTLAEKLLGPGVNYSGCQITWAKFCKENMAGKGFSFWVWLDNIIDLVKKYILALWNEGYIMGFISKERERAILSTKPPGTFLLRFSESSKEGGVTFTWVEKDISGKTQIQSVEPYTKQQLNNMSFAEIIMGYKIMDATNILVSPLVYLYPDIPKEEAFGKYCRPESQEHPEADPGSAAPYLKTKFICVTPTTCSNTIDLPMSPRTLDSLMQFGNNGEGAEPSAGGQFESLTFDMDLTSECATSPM

Activity [1]: tde | Cmax [7]: 800 nM
SMILES: COc1cc(N2CCC(N3CCN(C)CC3)CC2)ccc1Nc1ncc(Cl)c(Nc2ccccc2S(=O)(=O)C(C)C)n1 [TAE-684]
Activity (KARPAS-299 [2]): Dose-dependent effect | Activity (KARPAS-299 [3]): Dose-dependent effect | Activity (BaF3): inactive | Activity (SU-DHL-1): 70% | Activity (KARPAS-299 [4]): 20% | Activity (KARPAS-299 [5]): 72% | Activity (KARPAS-299 [6]): 14% | Activity (Mus musculus [8]): Non-toxic | Activity (BCR-ABL): inactive | Activity [9]: >99% | Activity (Mus musculus [10]): 80% | Activity (KARPAS-299 [11]): Active | Activity (KARPAS-299 [12]): Active | Activity (KARPAS-299 [13]): Active | Activity (KARPAS-299 [14]): 80%
